# MsrA inhibitor = bovine MsrA enzyme inhibitors, primary screen, biochemical, absorbance, HTS. Methionine sulfoxide reductase A (Bos taurus). purified bovine MsrA, absorbance read-out. inhibition, % at 15.5 µM. 360,000 compounds, 0.75% hits. AID 651718, 2012; in the data active = inhibition above about 4.5%
# HGIII-sPLA2 inh = human group III sPLA2 inhibitors, primary screen, biochemical, QFRET, BODIPY PC-A2 liposome substrate | QFRET BODIPY PC-A2 liposome hydrolysis, fluorescence | inhibition, % at 12.2 µM | 370,000 compounds, 0.56% hits | AID 743126, 2013;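 active = inhibition above mean plus 3 SD of compounds lying within the high and low control bounds, cut at about 19% in these data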
# ASAP1 inh = inhibitors of human ASAP1 ArfGAP activity, primary screen, biochemical, fluorescence polarization; inhibition, % at 16.5 µM; 360,000 compounds, 0.19% hits; ASAP1-stimulated ARF1 GTP hydrolysis, GDP FP detection; Arf-GAP with SH3 domain, ANK repeat and PH domain-containing protein 1 (Homo sapiens), …; in the data active = inhibition above about 25%
# Target sequence (Q9ULH1 325-724 limits assumed): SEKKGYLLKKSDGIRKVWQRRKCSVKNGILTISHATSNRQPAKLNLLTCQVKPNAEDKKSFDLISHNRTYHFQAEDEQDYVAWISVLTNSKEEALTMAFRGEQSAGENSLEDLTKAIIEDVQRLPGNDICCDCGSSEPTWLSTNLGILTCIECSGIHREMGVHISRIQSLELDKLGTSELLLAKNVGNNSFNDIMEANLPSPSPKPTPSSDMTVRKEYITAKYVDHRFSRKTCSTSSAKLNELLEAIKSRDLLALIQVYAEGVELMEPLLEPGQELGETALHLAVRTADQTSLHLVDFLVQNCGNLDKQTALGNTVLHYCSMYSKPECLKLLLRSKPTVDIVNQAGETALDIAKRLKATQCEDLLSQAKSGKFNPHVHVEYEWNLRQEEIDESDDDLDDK
# NR1D1 modulator = modulators of Rev-erb alpha DNA binding, primary screen, biochemical, FITC-DNA, fluorescence polarization, uHTS | Rev-erbα–FITC-DNA binding, 90 min | 370,000 compounds, 0.79% hits | activity, % at 10 µM | Nuclear receptor subfamily 1 group D member 1 (Homo sapiens), P20393;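 active = activity above about 14%, limit read from the data; passing the limit was not always enough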
# MsrA act = bovine MsrA enzyme activators, primary screen, biochemical, absorbance, HTS. 360,000 compounds, 0.3% hits. purified bovine MsrA, absorbance read-out. AID 602163, 2012. activation, % at 10.6 µM. Methionine sulfoxide reductase A (Bos taurus); in the data active = activation above about 7.5%
# ARFGAP1 inhibitor = inhibitors of rat ARFGAP1 GAP activity, primary screen, biochemical, fluorescence polarization, GDP tracer | Arfgap1-stimulated ARF1 GTP hydrolysis, GDP FP detection | 360,000 compounds, 0.26% hits | ADP-ribosylation factor GTPase-activating protein 1 (Rattus norvegicus), Q62848 | AID 651572, 2012 | inhibition, % at 16.5 µM;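 active = inhibition above a per-plate limit, mean inhibition of low control wells plus 3 SD, cut at about 25% in these data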
# Target sequence (Q62848 1-136 limits assumed): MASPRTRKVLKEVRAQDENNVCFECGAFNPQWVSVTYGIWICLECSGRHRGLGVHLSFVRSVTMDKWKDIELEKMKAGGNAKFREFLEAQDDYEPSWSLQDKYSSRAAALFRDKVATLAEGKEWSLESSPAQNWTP
#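 Assay system: purified rat His6-Arfgap1 residues 1-136 (GAP domain); Reagent: human Δ17 ARF1 bound to GTP; Dosing: 16.5 µM single point, 1.26% DMSO; Times: GTP hydrolysis reaction 2 h at 25 °C; Signal: FP, GDP Alexa 633 tracer displaced from anti-GDP antibody, 620/688 nm; Measure: % inhibition from polarization.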
# A number is an active result; 0 = inactive; - = no result given. A selection: hits, their analogues and other compounds. The true share with any hit is near 2.7%.
SMILES,MsrA inhibitor,HGIII-sPLA2 inh,ASAP1 inh,NR1D1 modulator,MsrA act,ARFGAP1 inhibitor
CCOC(=O)C(N)CSC1CC(=O)N(c2ccc(C(=O)OC)cc2)C1=O (centres undefined),0,0,0,0,11.4,0
Cc1ccsc1/C=C(\CC(=O)O)c1nc2ccccc2o1,4.6,0,0,0,0,0
CCN(CC)c1ccc(/C=N/N2C(=O)c3ccccc3C2=O)cc1,0,0,0,0,0,0
COc1cc2sc3cc(NCC[C@@H]4CCCN4C)ccc3c(=O)c2cc1OC,0,0,0,0,0,26.6
CNc1ccc(C=C2C=Cc3ccccc32)cc1,0,24.7,0,0,0,0
COc1ccc(/C=N/N=C/c2ccc(OC)c(O)c2)cc1O,7.1,0,0,0,0,0
O=C(/C=C/c1ccc(O)cc1)c1ccc(NC2=C(N3CCCCC3)C(=O)c3ccccc3C2=O)cc1,0,0,0,0,0,0
COC(=O)c1c(NC(=O)c2cccs2)sc2c1CCC(C)C2 (centres undefined),0,0,0,0,8.3,0
COc1cc2c(cc1OC)CN(C(=O)CSC1=NCCS1)CC2,0,0,0,0,0,0
Cc1cc2cc3c(cc2n2c(SCC(=O)Nc4nc(-c5ccccc5)cs4)nnc12)OCO3,-,0,-,0,-,-
Cc1ccc2nc(-c3cccc(Br)c3)c(Cc3ccccc3C(F)(F)F)n2c1,0,0,0,0,0,0
CCCc1c(C(=O)N/N=C/C(C)=C/c2ccccc2)nnn1-c1nonc1N,0,0,0,0,0,0
Cc1cc(C)c2sc(NNC(=O)c3ccc(S(=O)(=O)N4CCc5ccccc5C4)cc3)nc2c1,0,44.9,0,0,0,0
C=CCN1[C@H](CC(C)C)COc2cc(N3CCSCC3)ccc2S1(=O)=O,-,0,-,0,-,-
CC1CCC2(CCC(=O)N2CCCOC(=O)NC(C)(C)C)CC1 (centres undefined),-,0,-,0,-,-
COc1cc(/C=C2\SC(N3CCCCC3)=NC2=O)cc(OC)c1OC,0,0,0,0,0,0
O=C(Nc1cccc(NC(=O)c2c(F)cccc2F)n1)c1c(F)cccc1F,0,0,0,0,0,24.8
COc1ccc(/C=N/NC(=O)c2nnn(-c3nonc3N)c2-c2cccs2)cc1OC,4.6,0,0,0,0,0
O=C1/C(=C/c2cccnc2)N=C2CCCCCN12,4.6,0,0,0,0,0
CCc1nc(NC(=O)c2sc(C)nc2C)sc1C(=O)OC,4.6,0,0,0,0,0
O=C(Nc1ccc(CN2CCOCC2)cc1)c1ccc(-c2cccc([N+](=O)[O-])c2)o1,0,0,37.0,0,0,36.7
CN1CCN(C(c2ccc(Br)cc2)c2cc(Cl)c3cccnc3c2O)CC1 (centres undefined),0,20.3,0,0,0,0
COc1ccc([C@H]2CC(=O)C=C(/C=C/c3ccccc3)C2)cc1OC,4.6,0,0,0,0,0
COc1ccc(C(=O)c2[nH]c(N)c(C(=O)c3ccccc3)c2-c2ccc(OC)c(OC)c2)cc1,-,0,-,0,-,-
CCCCCCCNC(=O)C1(CC2CC(c3ccc(Cl)cc3)=NO2)CCN(C(=O)C2(C)CC2)CC1 (centres undefined),-,-,-,-,8.5,-
SMILES,MsrA inhibitor,HGIII-sPLA2 inh,ASAP1 inh,NR1D1 modulator,MsrA act,ARFGAP1 inhibitor
COc1ccc(C2=NS(=O)(=O)N(C)C(C(=O)Nc3ccc(OC)c(OC)c3)=C2)cc1,0,0,0,0,0,0
COc1ccc(-c2nnc(SCC(=O)Nc3ccc(S(=O)(=O)Nc4cc(C)nc(C)n4)cc3)n2-c2ccc(OC)cc2)cc1,-,0,-,0,-,-
Cc1ccsc1/C=C(\C(=O)c1ccc(OC(C)C)cc1)c1nc2ccccc2o1,4.6,0,0,0,0,0
C#Cc1cccc(Nc2nc(NCc3ccccc3)nc3ccsc23)c1,13.5,0,0,0,0,0
BrC(=C\c1ccccc1)/C=N/Nc1ccc2nncn2n1,4.5,0,0,0,0,0
Cc1ccc2nc(Cl)c3nnnn3c2c1,-,-,-,-,0,-
COc1ccc(CCNC(=O)c2cc3ccc(Cl)cc3nc2N)cc1,-,-,-,-,0,-
CCOC(=O)Cc1csc(NC(=O)Cc2ccccc2)n1,0,0,0,0,0,0
CCN(CC)CCCN=Cc1c(-c2ccccc2)[nH]n(-c2nc3ccccc3s2)c1=O,0,0,0,0,0,0
CC1(CC(=O)N/N=C/c2ccc(-c3ccc(C(=O)O)cc3)o2)OCCO1,9.0,0,0,0,0,0
CCN(CC)CCCNC(=O)CSc1nc2cccnc2n1C,-,0,-,0,-,-
O=C(NCCN1CCC(n2c(=O)[nH]c3cc(Cl)ccc32)CC1)c1ccc(F)cc1,0,0,0,0,-,0
CN(CCO)c1cc(N(C)CCO)c([N+](=O)[O-])cc1[N+](=O)[O-],0,0,0,0,0,0
Cn1cccc1/C=C(/C#N)c1ccc(F)cc1,5.6,0,0,0,0,0
COc1cc(/C=C2\SC(=O)N(c3ccc(Cl)cc3)C2=O)cc([N+](=O)[O-])c1O,7.1,0,0,0,0,0
O=S1(=O)c2ccc(N3CCN(Cc4ccccc4F)CC3)cc2Oc2ccccc2CN1Cc1cn(Cc2ccc(C(F)(F)F)cc2)nn1,-,0,-,0,-,-
Cc1nc(-c2ccc([N+](=O)[O-])cc2)sc1C(=O)O,4.6,0,0,0,0,0
Nc1ccn(C2OC(CCl)C(O)C2O)c(=O)n1 (centres undefined),0,0,0,0,0,0
N#Cc1cccc(C2CC(OCCF)=CC(=O)O2)c1 (centres undefined),0,0,0,0,-,0
CCCC1CCC2(CC1)CCC2OC(=S)Nc1cccc(Cl)c1 (centres undefined),-,0,-,0,-,-
O=C(N[C@H]1CC[C@H](CCNC(=O)C2CC2)O[C@@H]1CO)c1ccccn1,0,0,0,0,-,0
Cc1cc(-n2c(C)cc(C(=O)CSc3ccc4c(c3)OCCO4)c2C)no1,0,0,0,0,24.0,0

# Assay outcomes as filed in PubChem BioAssay.
